Screening results (PubChem)
DAGLB inh = DAGLB lipase inhibitors, primary screen, biochemical, fluorescence, HTS | HEK293T DAGLB membrane lysate, EnzChek fluorogenic substrate | inhibition, % at 5.17 µM | 340,000 compounds, 0.059% hits | AID 504411, 2011; in the data active = inhibition above about 34%
DNA FID counter = compounds displacing fluorescent DNA intercalator, primary screen, artefact control for HCV NS3 helicase inhibitor project, biochemical, FID fluorescence. inhibition, % at 7.9 µM. DNA fluorescent intercalator displacement. 290,000 compounds, 0.17% hits; in the data active = inhibition above about 37%;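 note: higher means more ethidium bromide displaced from hairpin DNA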
core dimer inh = inhibitors of HCV core protein dimerization, primary screen, biochemical, TR-FRET, high-throughput; TR-FRET GST/Flag-core106 dimerization, 1536-well; inhibition, % at 5 µM; 300,000 compounds, 0.33% hits;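 active = inhibition above the mean of all tested compounds plus 3 SD, set per screening campaign, cut at about 45% in these data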
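Assay system: GST-tagged and Flag-tagged HCV core protein residues 1-106 / Times: compound-protein-antibody incubation 4 h at 22.5 °C / Signal: time-resolved FRET, ex 340 nm, em 617 and 671 nm / Evaluation: % inhibition based on acceptor/donor emission ratio / Benchmarks: wells lacking GST-core106 and wells with excess unlabelled core106 / Repeats: singlicate, one well per compound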
NS3 helicase inh = inhibitors of HCV NS3 helicase, primary screen, biochemical, Cy5 molecular beacon fluorescence; Hepatitis C virus NS3 helicase; NS3 helicase DNA unwinding; inhibition, % at 10.9 µM; 290,000 compounds, 0.56% hits;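 active = inhibition above the mean of all tested compounds plus 3 SD, set per campaign, cut at about 35% in these data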
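test system = hepatitis C virus NS3 helicase domain fragment enzyme | reagent = annealed dual-labelled DNA beacon duplex, ATP-started | times = 1 h at 25 °C | detection = Cy5 fluorescence, 0 and 60 min reads | read-out basis = percent inhibition from t60/t0 fluorescence ratio | control set = DMSO and thioflavine S | replication = one well per compound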
GPR7 antag = GPR7 receptor antagonists, primary screen, cell-based, fluorescence, single concentration; Neuropeptides B/W receptor type 1 (Homo sapiens), P48145; GPR7-expressing cells, fluorescence antagonist assay; inhibition, % at 4.4 µM; 290,000 compounds, 1.1% hits; AID 1861, 2009; in the data active = inhibition above about 16%, passing the limit was not always enough;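 note: cells stimulated with the agonist NPW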
Target sequence (P48145 whole entry, looked up): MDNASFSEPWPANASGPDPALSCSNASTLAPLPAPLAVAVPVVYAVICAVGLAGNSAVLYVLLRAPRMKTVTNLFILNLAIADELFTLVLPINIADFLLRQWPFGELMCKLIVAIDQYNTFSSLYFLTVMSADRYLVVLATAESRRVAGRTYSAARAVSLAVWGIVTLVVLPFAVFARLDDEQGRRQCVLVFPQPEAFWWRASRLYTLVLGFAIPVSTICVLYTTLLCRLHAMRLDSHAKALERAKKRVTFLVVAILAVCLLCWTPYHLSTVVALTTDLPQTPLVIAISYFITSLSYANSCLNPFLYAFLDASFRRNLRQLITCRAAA
GRK2 aptamer HTS = compounds blocking aptamer binding on GRK2 – biochemical, human GRK2, bead flow cytometry, HTS, primary screen | inhibition of aptamer binding, % at 10 µM | 330,000 compounds, 0.59% hits | FAM-aptamer displacement from GRK2 | Beta-adrenergic receptor kinase 1 (Homo sapiens), P25098 | AID 488847, 2010;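 active = inhibition of aptamer binding above 40%, roughly 3 SD of noise, on plates passing a quality check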;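 note: median bead fluorescence of bound FAM aptamer so fluorescent compounds give negative values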
GPR7 antag conf = GPR7 receptor antagonists, confirmation, cell-based, fluorescence, single concentration | AID 1952, 2009 | shares compounds with GPR7 antag | inhibition, % at 4.4 µM | 2,400 compounds, 52% hits | GPR7-expressing cells, calcium fluorescence antagonist mode; in the data active = inhibition above about 24%;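 note: stimulated with the GPR7 agonist NPW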
MCHR1 antag = MCHR1 antagonists in cells, counter-screen for GPR7 antagonist project, cell-based, fluorescence, human | shares compounds with GPR7 antag | MCHR1-expressing cells, fluorescence antagonist assay | inhibition, % at 4.4 µM | 2,400 compounds, 62% hits; in the data active = inhibition above about 22%
Large screens that a line does not name were inactive (follow-up assays come after a bar, where shown). Sampled rows, rich in hits. Any-hit rate of the full collection: about 2.2%.

O=C(CNC(=O)c1cccs1)Nc1ccc2c(c1)OCCO2	none (no result: DNA FID counter, NS3 helicase inh, GPR7 antag)
CC(C)c1ccccc1NC(=O)Cn1c(/C=C/c2ccccc2)nc2ccccc21	none (no result: DAGLB inh)
NC(=O)Cn1nc2sc3ccccc3n2c(=O)c1=O	none (no result: DAGLB inh)
COCCCNC(=O)/C=C1\Sc2ccccc2N(Cc2ccccc2F)C1=O	none (no result: GPR7 antag) | MCHR1 antag inactive
OC1(c2ccccc2)CCN(Cc2ccccc2)C2CCCCC21 (centres undefined)	GPR7 antag 34 | GPR7 antag conf inactive | MCHR1 antag inactive
CCCCN(CCCC)CC(O)CN(c1cc([N+](=O)[O-])ccc1OC)S(=O)(=O)c1ccccc1 (centres undefined)	GPR7 antag 36 | GPR7 antag conf 41 | MCHR1 antag 34
Cc1cccc(NC(=O)CNC(=O)Cn2cc(C(F)(F)F)cc(Cl)c2=O)c1C	none (no result: DNA FID counter, core dimer inh, NS3 helicase inh, GPR7 antag, GRK2 aptamer HTS)
NC(=O)CC[C@H](NC(=O)c1ccc(Cl)cc1)C(=O)NNC(=O)COc1cccc(Br)c1	none (no result: DNA FID counter, core dimer inh, NS3 helicase inh, GPR7 antag)
CCN1C(=O)C(CC(=O)Nc2ccc(F)cc2)N(CCCN2CCN(c3ccc(F)cc3)CC2)C1=S (centres undefined)	GPR7 antag 33.3 | GPR7 antag conf 28.7 | MCHR1 antag 62.1
CCOCCCNC(=O)CSc1nnc(-c2ccc(S(=O)(=O)N3CCCC3)cc2)n1C	none
Cn1cc(CN2CCCC(C(=O)Nc3ccc(-c4cccc(F)c4)cc3)C2)cn1 (centres undefined)	GPR7 antag 39 | GPR7 antag conf 42 | MCHR1 antag 64
C#CCNC(=O)C1=C[C@H](c2cn(C(C)=O)c3ccccc23)C[C@H](OCc2ccc(CO)cc2)O1	GPR7 antag 38 | GPR7 antag conf inactive | MCHR1 antag 38
O=C(C1COc2ccccc2O1)N1CCc2ccccc2C1 (centres undefined)	GPR7 antag 21 | GPR7 antag conf inactive | MCHR1 antag 35
CCOC(=O)C1CCN(C(=O)c2ccc3c(c2)NC(=O)/C(=C/c2ccccc2)S3)CC1	none
COc1ccc(Cl)cc1NC(=O)CCS(=O)(=O)c1ccc(C)cc1	none
N=c1c(C(=O)NCCN2CCOCC2)cc2c(=O)n3ccccc3nc2n1CCc1ccccc1	none
CCOc1cccc(C(=O)Nc2ccc(N3CCN(S(C)(=O)=O)CC3)cc2)c1	none
O[C@@H]1CN(CC2CCCCC2)[C@@H](c2ccccc2)C[C@H]1n1cc(-c2ccc(F)cc2)nn1	none (no result: DNA FID counter, core dimer inh, NS3 helicase inh, GPR7 antag, GRK2 aptamer HTS)
COc1ccc(CN(C)C(=O)C23CC4CC(CC(Cl)(C4)C2)C3)c(OC)c1OC	GPR7 antag 25 | GPR7 antag conf inactive | MCHR1 antag 23
COc1ccc(C(CCNCc2ccc(N(C)C)cc2)C(C)C)cc1 (centres undefined)	GPR7 antag 23.8 | GPR7 antag conf inactive | MCHR1 antag 49.6
O=C1CCn2c1c(O)c1ccccc1c2=O	none (no result: DNA FID counter, core dimer inh, NS3 helicase inh, GPR7 antag, GRK2 aptamer HTS)
COc1cc(CCCN2CCNC[C@H]2Cc2cccc3ccccc23)cc(OC)c1OC	none (no result: DNA FID counter, core dimer inh, NS3 helicase inh, GPR7 antag)
Cc1cc([N+](=O)[O-])cc(C)c1OCC(=O)N/N=C/c1ccc(OC(=O)c2ccccc2)cc1	none (no result: GPR7 antag) | MCHR1 antag inactive
O=C(Nc1cccc(C(=O)NC2CCCC2)c1)c1ccccc1	none
CC1CCN(c2ccc3nnc(CCC(=O)Nc4ccc(F)c(F)c4)n3n2)CC1	GPR7 antag 28.2 | GPR7 antag conf 37.4 | MCHR1 antag 40.5
CC(=O)N1c2ccc(S(=O)(=O)N3CCC(C(=O)Nc4cccc(Cl)c4)CC3)cc2CC1C (centres undefined)	GPR7 antag 31.2, GRK2 aptamer HTS 85.0 | GPR7 antag conf inactive | MCHR1 antag 47.1
c1ccc2sc(C3CCN(Cc4nnnn4Cc4ccc5c(c4)OCO5)CC3)nc2c1	none
N#Cc1ccc(NC(=O)Nc2ccc(Cl)cc2)cc1	GPR7 antag 30 | GPR7 antag conf 58 | MCHR1 antag 57
Clc1ccc2[nH]c3c(NCC4CCCO4)ncnc3c2c1 (centres undefined)	GPR7 antag 38 (no result: DAGLB inh) | GPR7 antag conf inactive | MCHR1 antag 62
COc1ccccc1Cn1c(CCCO)nc2ccccc21	none | GPR7 antag conf inactive | MCHR1 antag inactive
N#C/C(=C\c1ccccc1)C(=O)NCc1ccc(F)cc1	GPR7 antag 22.5 | GPR7 antag conf 43.3 | MCHR1 antag 46.7
Cc1ccc2nccc(C(=O)N3CCCC(Nc4ccc(C)c(C)c4)C3)c2c1 (centres undefined)	GPR7 antag 27 | GPR7 antag conf inactive | MCHR1 antag inactive
COc1ccc2ccccc2c1C1NC(=O)c2ccccc2N1 (centres undefined)	none (no result: DNA FID counter, core dimer inh, NS3 helicase inh, GPR7 antag, GRK2 aptamer HTS)
Cc1ccc(C(=O)N2CCCCC2)cc1S(=O)(=O)N1CCCCCC1	GPR7 antag 21 | GPR7 antag conf 25 | MCHR1 antag inactive
O=C(Nc1ccccc1)Nc1ccno1	GPR7 antag 27 | GPR7 antag conf inactive | MCHR1 antag inactive
CC(C)(C)n1nc2c(c1NC(=O)c1c(F)cccc1F)CS(=O)(=O)C2	GPR7 antag 43 | GPR7 antag conf 28 | MCHR1 antag 22
CC(=O)Cc1nsc(NC(=O)c2ccc(COc3ccccc3Cl)o2)n1	none
CCCC[N+](CC#CCO)(CC#Cc1ccccc1)CCCC	GPR7 antag 25.2 | GPR7 antag conf 25.4 | MCHR1 antag 25.8
OCCN1CCN(CC(O)COc2ccc(C34CC5CC(CC(C5)C3)C4)cc2)CC1 (centres undefined)	GPR7 antag 40 | GPR7 antag conf 35 | MCHR1 antag 51
CC(NC(=O)Cc1cccc(C(F)(F)F)c1)c1ccc(F)cc1 (centres undefined)	GPR7 antag 26.5 | GPR7 antag conf inactive | MCHR1 antag inactive
CC(=O)c1ccc(N2CCN(S(=O)(=O)c3ccc4c5c3CC(=O)N5CC(C)S4)CC2)cc1 (centres undefined)	GPR7 antag 25 | GPR7 antag conf inactive | MCHR1 antag 41
